Article PMC3655773 (Acta pharmaceutica Sinica. B, 2012)
Values joined by “and” are separate entries in the source; they are usually repeats but may differ in a detail not shown here. Equal entries are not always repeated. Where two headings read alike, the source gives them in different places.

Legend:
[1] = Water solubility analysis; assay type: physicochemical; details: pH 7.4, room temperature
Method in brief: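 Excess test compound in water buffered to pH 7.4 with K2HPO4 phosphate, sonicated with stirring for 1 h at room temperature, then filtered. Supernatant analysed by HPLC on a C18 column (70% MeCN/30% water, 1.0 mL/min, UV 320 nm). Saturated concentration taken from peak area against a five-point (five-fold step) standard curve in MeCN, diluted from an acetonitrile stock.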

[2] = rat, microsomes
[3] = Pharmacokinetic assay in rat; details: male SD rats; for F (oral bioavailability): i.g. 20 mg/kg vs 3 i.v. 2 mg/kg, dose-normalized AUC(0-t)
[4] = In vitro metabolic stability in SD rat liver microsomes; details: 1 μM, NADPH; for k obs (degradation rate constant): SD rat liver microsomes 0.1 mg/mL, parent compound 3 measured; for T1/2: apparent in vitro half-life; for T1/2 / CLint: SD rat liver microsomes; for CLint: intrinsic clearance
HIV-1 = details: previous studies, cited from earlier work; for EC50: anti-HIV potency; for TI: therapeutic index
[5] = cited from earlier work
in vitro = details: Sprague-Dawley, rat, microsomes, pH 7.4
[6] = cited from earlier work; remark: listed apart in the source
[7] = i.g. 20 mg/kg in 10% PEG400, parent 3 measured
[8] = i.g. 20 mg/kg in 10% PEG400, plasma parent compound 3 measured

CLint [2]	T1/2 [2]	CL [3, 7]	Cmax [3, 7]	MRT(0-t) [3, 7]	Tmax [3, 7]	Vd [3, 7]	AUC(0-t) [3, 8]	F (oral bioavailability) [3]	SMILES	k obs (degradation rate constant) [4]	T1/2 [4]	CLint [4]	other results
140 µL/min/mg	49.26 min	0.267 ± 0.12 mL/min/kg	621.5 ± 79.67 ng/mL	107.6 ± 10.9 min	45 min	0.045 ± 0.017 L/kg	1296.5 ± 437.6 ng·L/mL	26% and 25.7%	Cc1c(COC(=O)C(C)N)c(=O)oc2c3c(ccc12)OC(C)(C)[C@H](OC(=O)[C@@]12CCC(C)(C(=O)O1)C2(C)C)[C@@H]3OC(=O)[C@@]12CCC(C)(C(=O)O1)C2(C)C (relative stereo) [Compound 10, [3′,4′-Di-O-(S)-camphanoyl-4-methyl-(+)-cis-kellactone-3-yl]methyl 2-aminopropanoate]				Water solubility [1]: 18 µg/mL; systemic clearance (CL) ([3]; i.g. 20 mg/kg): 16 mL/min/kg
270 µL/min/mg	25.93 min	0.567 ± 0.067 mL/min/kg	398.5 ± 29.00 ng/mL	91.02 ± 12.4 min	30 min	0.102 ± 0.011 L/kg	588.9 ± 72.06 ng·L/mL	12.4%	Cc1c(COC(=O)CCC(=O)O)c(=O)oc2c3c(ccc12)OC(C)(C)[C@H](OC(=O)[C@@]12CC[C@@](C)(C(=O)O1)C2(C)C)[C@@H]3OC(=O)[C@@]12CC[C@@](C)(C(=O)O1)C2(C)C (relative stereo) [Compound 8, 4-Oxo-4-[(3′,4′-di-0-(S)-camphanoyl-4-methyl-(+)-cis-kellactone-3-yl)methoxy]butanok acid]				AUC ([3]; i.g. 20 mg/kg): 588.9 ng·h/mL

The remaining lines, values behind:

SMILES	CLint [2]	T1/2 [2]	CL [3, 7]	Cmax [3, 7]	MRT(0-t) [3, 7]	Tmax [3, 7]	Vd [3, 7]	AUC(0-t) [3, 8]	F (oral bioavailability) [3]	k obs (degradation rate constant) [4]	T1/2 [4]	CLint [4]	other results
Cc1c(COC(=O)CCC(=O)O)c(=O)oc2c3c(ccc12)OC(C)(C)[C@H](OC(=O)[C@@]12CC[C@@](C)(C(=O)O1)C2(C)C)[C@@H]3OC(=O)[C@@]12CC[C@@](C)(C(=O)O1)C2(C)C (relative stereo) [Compound 6, 4-Oxo-4-[(3′,4′-di-0-(S)-camphanoyl-4-methyl-(+)-cis-kellactone-3-yl)methoxy]butanok acid]	200 µL/min/mg	35.27 min	1.7 ± 0.333 mL/min/kg	80.9 ± 18.80 ng/mL	159.5 ± 40.9 min	22.8 min	0.669 ± 0.422 L/kg	157.9 ± 42.94 ng·L/mL	3.3%				AUC ([3]; i.g. 20 mg/kg): 157.9 ng·h/mL
Cc1c(COC(=O)C(N)C(C)C)c(=O)oc2c3c(ccc12)OC(C)(C)[C@H](OC(=O)[C@@]12CCC(C)(C(=O)O1)C2(C)C)[C@@H]3OC(=O)[C@@]12CCC(C)(C(=O)O1)C2(C)C (relative stereo) [Compound 11, [3′,4′-Di-O-(S)-camphanoyl-4-methyl-(+)-cis-kellactone-3-yl]methyl 2-amino-3-methyl-butanoate]										0.023	30.09 min	230 µL/min/mg	
Cc1c(CO)c(=O)oc2c3c(ccc12)OC(C)(C)[C@H](OC(=O)C12CCC(C)(C(=O)O1)C2(C)C)[C@@H]3OC(=O)C12CCC(C)(C(=O)O1)C2(C)C (stereo partly shown) [Compound 3, 3-hydroxymethyl-4-methyl-DCK]			0.333 ± 0.083 mL/min/kg	530.7 ± 120.8 ng/mL	119 ± 28.7 min	34.8 min	0.079 ± 0.039 L/kg	966.3 ± 219.7 ng·L/mL	17.3%	0.039	17.92 min	390 µL/min/mg	Water solubility [1]: 8.4 µg/mL; EC50 (HIV-1): 4 nM; TI (HIV-1): 6225; bioavailability (F) ([5]; in rat, previous studies): 15%; AUC(0-t) ([3]; i.v. 2 mg/kg in 10% PEG400): 558.4 ± 8.71 ng·L/mL; CL ([3]; i.v. 2 mg/kg in 10% PEG400): 0.05 ± 0.0017 mL/min/kg; MRT(0-t) ([3]; i.v. 2 mg/kg in 10% PEG400): 74.1 ± 10.1 min; Vd ([3]; i.v. 2 mg/kg in 10% PEG400): 0.008 ± 0.002 L/kg
Cc1cc(=O)oc2c3c(ccc12)OC(C)(C)[C@H](OC(=O)C12CCC(C)(C(=O)O1)C2(C)C)[C@@H]3OC(=O)C12CCC(C)(C(=O)O1)C2(C)C (stereo partly shown) [Compound 2, 4-methyl-DCK]													EC50 (HIV-1): 1.5 nM; TI (HIV-1): 15,733; bioavailability ([5]; rat, in vivo): poor bioavailability
Cc1c(COC(=O)CN)c(=O)oc2c3c(ccc12)OC(C)(C)[C@H](OC(=O)[C@@]12CCC(C)(C(=O)O1)C2(C)C)[C@@H]3OC(=O)[C@@]12CCC(C)(C(=O)O1)C2(C)C.Cl (relative stereo) [Compound 13, [3′,4′-Di-O-(S)-camphanoyl-4-methyl-(+)-cis-kellactone-3-yl]methyl 2-aminoacetate hydrochloride salt]	260 µL/min/mg	26.54 min	0.667 ± 0.167 mL/min/kg	191.1 ± 2.48 ng/mL	128.2 ± 7.38 min	45 min	0.123 ± 0.058 L/kg	477.8 ± 128.7 ng·L/mL	9.8%				
Cc1c(COC(=O)C(N)CC(C)C)c(=O)oc2c3c(ccc12)OC(C)(C)[C@H](OC(=O)[C@@]12CCC(C)(C(=O)O1)C2(C)C)[C@@H]3OC(=O)[C@@]12CCC(C)(C(=O)O1)C2(C)C (relative stereo) [Compound 12, [3′,4′-Di-O-(S) -camphanoyl-4-methyl-(+)-cis-kellactone-3-yl]methyl 2-amino-4-methyl-pentanoate]			0.433 ± 0.083 mL/min/kg	529.0 ± 192.9 ng/mL	77.16 ± 5.1 min	30 min	0.049 ± 0.020 L/kg	775.6 ± 162.9 ng·L/mL	15.8%	0.023	30.77 min	230 µL/min/mg	
CC(C)NCC(O)COc1cccc2ccccc12 (stereo not shown) [PRO, propranolol]													half-life at 1 μM (in vitro): 20.7 min; T1/2 in vivo [6]: a Reference compounds: propranolol (moderate metabolism in vivo with T1/2 of 3–5 h).
Cc1c(COC(=O)CN)c(=O)oc2c3c(ccc12)OC(C)(C)[C@H](OC(=O)[C@@]12CCC(C)(C(=O)O1)C2(C)C)[C@@H]3OC(=O)[C@@]12CCC(C)(C(=O)O1)C2(C)C (relative stereo) [Compound 9, [3′,4′-Di-O-(S)-camphanoyl-4-methyl-(+)-cis-kellactone-3-yl]methyl 2-aminoacetate]	1780 µL/min/mg	3.90 min	0.617 ± 0.017 mL/min/kg	163.6 ± 13.56 ng/mL	214.9 ± 18.4 min	15 min	0.467 ± 0.063 L/kg	384.1 ± 6.21 ng·L/mL	7.5%				
